Experimental data reported in ChEMBL document CHEMBL1133115, “Synthesis, biological evaluation, and conformational analysis of A-ring diastereomers of 2-methyl-1,25-dihydroxyvitamin D(3) and their 20-epimers: unique activity profiles depending on the stereochemistry of the A-ring and at C-20” (2000).
Where “and” joins values, the source holds several entries; their conditions need not be identical. Equal entries are not always repeated.

Columns and labels:
HL-60 [1] = experiment: Differentiation inducing effect on HL-60 cells; format: functional, Homo sapiens
Summary of the method: (§1)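 Line 1 is binding to bovine thymus vitamin D receptor. Lines 3 and 6 are differentiation induction in HL-60 cells.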

Rattus norvegicus [2] = organism: Rattus norvegicus; experiment: Bone calcium-mobilizing (BCM) activity at 500 pmol/day/7days in vitamin D deficient rats on a low calcium diet (0.02% Ca); format: functional
Summary of the method: (§2)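 Vitamin D-deficient rats on a low-calcium diet were given the analogue intraperitoneally once daily for 7 consecutive days during the last week, in propylene glycol/ethanol (95:5). Controls received vehicle only. Serum calcium (mg/100 mL) was measured 24 h after the last dose, with 5-6 rats/group. Results are mean ± SEM, compared with control by Student's t-test.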

Rattus norvegicus [3] = organism: Rattus norvegicus; experiment: Bone calcium-mobilizing (BCM) activity at 260 pmol/day *7day in vitamin D deficient rats on a low-calcium diet ([…]); format: functional; summary of the method: as §2
Rattus norvegicus [4] = organism: Rattus norvegicus; experiment: evaluated for increasing effect of serum calcium level in normal rats(Ca); format: functional
Summary of the method: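 Normal male Sprague-Dawley rats were used to measure elevation of serum calcium level. Potency is expressed relative to 1α,25-dihydroxyvitamin D3, which is set at 100.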

Rattus norvegicus [5] = organism: Rattus norvegicus; experiment: Bone Calcium-Mobilizing (BCM) activity (260 pmol/day/7 days) in Vitamin D-Deficient Rats on a Low-Calcium Diet (0.02% Ca diet); format: functional; summary of the method: as §2
Rattus norvegicus [6] = organism: Rattus norvegicus; experiment: Bone Calcium-Mobilizing (BCM) activity (260 pmol/day/7 days) in Vitamin D-Deficient Rats on a Low-Calcium Diet; format: functional; summary of the method: as §2
[7] = target: T1, Vitamin D3 receptor (Bos taurus) (UniProt Q28037); experiment: Binding affinity for bovine thymus vitamin D3 receptor; summary of the method: as §1
T1 sequence (whole entry): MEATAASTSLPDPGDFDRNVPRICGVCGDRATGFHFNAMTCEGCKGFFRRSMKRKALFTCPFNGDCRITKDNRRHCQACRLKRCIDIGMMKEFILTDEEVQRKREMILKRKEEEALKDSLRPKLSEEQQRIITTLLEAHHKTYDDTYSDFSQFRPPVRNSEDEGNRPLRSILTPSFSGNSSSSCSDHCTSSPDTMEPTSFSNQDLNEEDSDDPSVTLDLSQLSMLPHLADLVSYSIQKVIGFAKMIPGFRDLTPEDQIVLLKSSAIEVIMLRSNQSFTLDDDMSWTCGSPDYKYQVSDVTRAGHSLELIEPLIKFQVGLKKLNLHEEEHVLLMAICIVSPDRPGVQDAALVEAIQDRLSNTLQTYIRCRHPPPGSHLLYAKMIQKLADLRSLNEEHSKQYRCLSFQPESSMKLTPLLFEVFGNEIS

[8] = system: Vitamin D-binding protein (Bos taurus); experiment: Binding affinity for calf serum vitamin D-binding protein
HL-60 [9] = experiment: evaluated for differentiation inducing effect on HL-60 cells, relative potency with respect to 1-alpha, 25-Dihydroxyvitamin D3; format: functional, Homo sapiens; summary of the method: as §1

Structure (SMILES) | Relative potency (HL-60 [1]) | BCM serum Ca (Rattus norvegicus [2]) | BCM serum Ca (Rattus norvegicus [3]) | Relative potency (Rattus norvegicus [4]) | also measured
C=C1/C(=C\C=C2/CCC[C@]3(C)[C@@H]([C@H](C)CCCC(C)(C)O)CC[C@@H]23)C[C@H](O)[C@H](C)[C@H]1O (stereo in doubt; form 2) | 0.5 | 3.9 mg 100ml-1 | 3.9 mg 100ml-1 |  | 
C=C1/C(=C\C=C2/CCC[C@]3(C)[C@@H]([C@H](C)CCCC(C)(C)O)CC[C@@H]23)C[C@@H](O)C[C@@H]1O [CALCITRIOL] | 100 |  | <5.5 mg 100ml-1 | 100 | BCM serum Ca (Rattus norvegicus [5]): 6.8 mg 100ml-1; BCM serum Ca (Rattus norvegicus [6]): <5.5 mg 100ml-1 and <5.4 mg 100ml-1 and <6 mg 100ml-1 and <6.1 mg 100ml-1; Relative potency [7]: 100
C=C1/C(=C\C=C2/CCC[C@]3(C)[C@@H]([C@@H](C)CCCC(C)(C)O)CC[C@@H]23)C[C@H](O)[C@@H](C)[C@@H]1O (stereo in doubt; form 2) [listing 1 of 2 here] | 1.5 | <5.4 mg 100ml-1 | <5.2 mg 100ml-1 |  | 
C=C1/C(=C\C=C2/CCC[C@]3(C)[C@@H]([C@H](C)CCCC(C)(C)O)CC[C@@H]23)C[C@@H](O)[C@H](C)[C@@H]1O (stereo in doubt; form 2) | 59000 | <7.8 mg 100ml-1 | <5.8 mg 100ml-1 | 655 | 
C=C1/C(=C\C=C2/CCC[C@]3(C)[C@@H]([C@H](C)CCCC(C)(C)O)CC[C@@H]23)C[C@@H](O)[C@@H](C)[C@@H]1O (stereo in doubt; form 2) | 10 | <5 mg 100ml-1 | 4.1 mg 100ml-1 | 2 | 
C=C1/C(=C\C=C2/CCC[C@]3(C)[C@@H]([C@@H](C)CCCC(C)(C)O)CC[C@@H]23)C[C@H](O)[C@@H](C)[C@H]1O (stereo in doubt; form 2) [listing 1 of 2 here] | 3 | 3.8 mg 100ml-1 | 4.1 mg 100ml-1 |  | 
C=C1/C(=C\C=C2/CCC[C@]3(C)[C@@H]([C@H](C)CCCC(C)(C)O)CC[C@@H]23)C[C@@H](O)[C@@H](C)[C@@H]1O (stereo in doubt; form 1) | 2600 | 4.4 mg 100ml-1 | 4.6 mg 100ml-1 | 115 | 
C=C1/C(=C\C=C2/CCC[C@]3(C)[C@@H]([C@@H](C)CCCC(C)(C)O)CC[C@@H]23)C[C@H](O)[C@@H](C)[C@H]1O (stereo in doubt; form 1) [listing 1 of 2 here] | 190 | 4.4 mg 100ml-1 | 4.4 mg 100ml-1 | 19 | 
C=C1/C(=C\C=C2/CCC[C@]3(C)[C@@H]([C@H](C)CCCC(C)(C)O)CC[C@@H]23)C[C@H](O)[C@H](C)[C@@H]1O (stereo in doubt; form 1) |  | 4.1 mg 100ml-1 | 4.2 mg 100ml-1 |  | 
C=C1/C(=C\C=C2/CCC[C@]3(C)[C@@H]([C@H](C)CCCC(C)(C)O)CC[C@@H]23)C[C@H](O)[C@H](C)[C@@H]1O (stereo in doubt; form 2) | 730 | 4.6 mg 100ml-1 | <4.6 mg 100ml-1 | 144 | 
C=C1/C(=C\C=C2/CCC[C@]3(C)[C@@H]([C@@H](C)CCCC(C)(C)O)CC[C@@H]23)C[C@H](O)[C@@H](C)[C@H]1O (stereo in doubt; form 1) [listing 2 of 2 here] |  |  |  |  | Relative potency [8]: < 0.3; Relative potency [7]: 7
C=C1/C(=C\C=C2/CCC[C@]3(C)[C@@H]([C@H](C)CCCC(C)(C)O)CC[C@@H]23)C[C@@H](O)[C@@H](C)[C@H]1O (stereo in doubt; form 1) |  | 5 mg 100ml-1 | 4.9 mg 100ml-1 |  | Relative potency (HL-60 [9]): 1
C=C1/C(=C\C=C2/CCC[C@]3(C)[C@@H]([C@@H](C)CCCC(C)(C)O)CC[C@@H]23)C[C@H](O)[C@@H](C)[C@@H]1O (stereo in doubt; form 2) [listing 2 of 2 here] |  |  |  |  | Relative potency [8]: 21; Relative potency [7]: 0.3
C=C1/C(=C\C=C2/CCC[C@]3(C)[C@@H]([C@@H](C)CCCC(C)(C)O)CC[C@@H]23)C[C@H](O)[C@@H](C)[C@@H]1O (stereo in doubt; form 1) [listing 1 of 2 here] | 6 | 4.3 mg 100ml-1 | 4.4 mg 100ml-1 |  | 
C=C1/C(=C\C=C2/CCC[C@]3(C)[C@@H]([C@@H](C)CCCC(C)(C)O)CC[C@@H]23)C[C@H](O)[C@@H](C)[C@H]1O (stereo in doubt; form 2) [listing 2 of 2 here] |  |  |  |  | Relative potency [8]: 1300; Relative potency [7]: 0.8
C=C1/C(=C\C=C2/CCC[C@]3(C)[C@@H]([C@@H](C)CCCC(C)(C)O)CC[C@@H]23)C[C@H](O)[C@@H](C)[C@@H]1O (stereo in doubt; form 1) [listing 2 of 2 here] |  |  |  |  | Relative potency [8]: < 0.3; Relative potency [7]: < 0.1
C=C1/C(=C\C=C2/CCC[C@]3(C)[C@@H]([C@H](C)CCCC(C)(C)O)CC[C@@H]23)C[C@@H](O)[C@H](C)[C@H]1O (stereo in doubt; form 2) | 1 | 4.3 mg 100ml-1 | 4.4 mg 100ml-1 |  | 
C=C1/C(=C\C=C2/CCC[C@]3(C)[C@@H]([C@H](C)CCCC(C)(C)O)CC[C@@H]23)C[C@@H](O)[C@H](C)[C@H]1O (stereo in doubt; form 1) | 3 | 4.7 mg 100ml-1 | 4.8 mg 100ml-1 |  | 
C=C1/C(=C\C=C2/CCC[C@]3(C)[C@@H]([C@H](C)CCCC(C)(C)O)CC[C@@H]23)C[C@H](O)[C@H](C)[C@H]1O (stereo in doubt; form 1) | 1 | 4.4 mg 100ml-1 | 4.3 mg 100ml-1 |  | 
C=C1/C(=C\C=C2/CCC[C@]3(C)[C@@H]([C@H](C)CCCC(C)(C)O)CC[C@@H]23)C[C@@H](O)[C@H](C)[C@@H]1O (stereo in doubt; form 1) | 200 |  | <6 mg 100ml-1 | 400 | 
C=C1/C(=C\C=C2/CCC[C@]3(C)[C@@H]([C@H](C)CCCC(C)(C)O)CC[C@@H]23)C[C@@H](O)[C@@H](C)[C@H]1O (stereo in doubt; form 2) | 1.5 | <4.9 mg 100ml-1 | <5 mg 100ml-1 |  | 
